ChEMBL document CHEMBL2086363, “Lipophilic Isosteres of a π-π Stacking Interaction: New Inhibitors of the Bcl-2-Bak Protein-Protein Interaction” (ACS Med Chem Lett, 2012)

What was measured:
[1] = biological target: Apoptosis regulator Bcl-2/Bcl-2 homologous antagonist/killer (Homo sapiens, UniProt P10415); test: Inhibition of Bcl2-BAK interaction after 1 hr by surface plasmon resonance assay; assay type: protein assay
How it was run: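 SPR measurement of Bcl-2–Bak binding inhibition. Each value is the average of at least two measurements, with duplicate EC50 values generated in each assay.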

MCL1-BAK1 complex = MCL1-BAK1 complex (Homo sapiens, UniProt Q07820); test: Inhibition of Mcl1-BAK interaction; assay type: protein-complex assay
Sequence of MCL1-BAK1 complex (Q07820 whole entry): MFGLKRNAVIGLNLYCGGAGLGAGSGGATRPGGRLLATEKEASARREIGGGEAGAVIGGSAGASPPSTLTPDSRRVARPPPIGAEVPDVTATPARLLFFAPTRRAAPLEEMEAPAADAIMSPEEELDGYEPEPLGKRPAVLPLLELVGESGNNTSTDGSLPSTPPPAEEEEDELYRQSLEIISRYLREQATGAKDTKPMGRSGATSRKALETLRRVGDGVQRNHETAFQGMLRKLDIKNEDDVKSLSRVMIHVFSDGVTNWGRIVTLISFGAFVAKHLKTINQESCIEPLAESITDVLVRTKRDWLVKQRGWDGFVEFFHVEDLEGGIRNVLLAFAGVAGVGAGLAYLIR
Sequence of MCL1-BAK1 complex (Q16611 whole entry, further chain): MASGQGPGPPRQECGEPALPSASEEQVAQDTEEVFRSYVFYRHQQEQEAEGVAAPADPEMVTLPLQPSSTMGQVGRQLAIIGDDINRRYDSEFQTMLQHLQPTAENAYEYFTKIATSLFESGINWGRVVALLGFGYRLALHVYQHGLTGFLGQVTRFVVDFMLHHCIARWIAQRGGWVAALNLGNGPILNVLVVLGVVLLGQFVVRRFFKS

Bcl-xL/BAK = Bcl-xL/BAK (Homo sapiens, UniProt Q07817); test: Inhibition of Bcl-XL-BAK interaction; assay type: protein assay
Sequence of Bcl-xL/BAK (Q07817 whole entry): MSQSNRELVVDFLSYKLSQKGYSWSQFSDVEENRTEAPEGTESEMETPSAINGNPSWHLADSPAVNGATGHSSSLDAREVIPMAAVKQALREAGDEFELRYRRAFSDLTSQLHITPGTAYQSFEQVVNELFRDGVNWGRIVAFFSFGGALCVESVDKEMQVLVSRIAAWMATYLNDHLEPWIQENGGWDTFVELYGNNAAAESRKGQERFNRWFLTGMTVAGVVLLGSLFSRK
Sequence of Bcl-xL/BAK (Q16611 whole entry, further chain): as the sequence (Q16611 whole entry, further chain) above

[2] = Oral bioavailability in Sprague-Dawley rat at 10 mg/kg; assay type: ADME, organism-based; settings: in vivo
[3] = Volume of distribution at steady state in Sprague-Dawley rat at 1 mg/kg, iv and 10 mg/kg, po; assay type: ADME, organism-based; settings: in vivo, read-out: Vdss
[4] = Clearance in Sprague-Dawley rat at 1 mg/kg, iv and 10 mg/kg, po; assay type: ADME, organism-based; settings: in vivo
[5] = Half life in Sprague-Dawley rat at 1 mg/kg, iv and 10 mg/kg, po; assay type: ADME, organism-based; settings: in vivo
[6] = Selectivity ratio of EC50 for Bcl-XL-BAK interaction to EC50 for Bcl2-BAK interaction

Sequence of Apoptosis regulator Bcl-2/Bcl-2 homologous antagonist/killer (P10415 whole entry): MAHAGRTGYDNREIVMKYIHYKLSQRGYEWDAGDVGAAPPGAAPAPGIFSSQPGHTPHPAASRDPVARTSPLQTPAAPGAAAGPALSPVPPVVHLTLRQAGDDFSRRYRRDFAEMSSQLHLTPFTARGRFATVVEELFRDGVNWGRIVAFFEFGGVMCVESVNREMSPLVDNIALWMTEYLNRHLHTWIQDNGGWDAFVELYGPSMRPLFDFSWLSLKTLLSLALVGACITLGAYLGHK
Sequence of Apoptosis regulator Bcl-2/Bcl-2 homologous antagonist/killer (Q16611 whole entry, further chain): as the sequence (Q16611 whole entry, further chain) above

| SMILES | IC50 (MCL1-BAK1 complex) [µM] | EC50 [1] [µM] | further results |
| --- | --- | --- | --- |
| O=C(NS(=O)(=O)CC12CC3CC(C1)CC(NC(=O)C1CC1)(C3)C2)c1ccc(N2CCN(Cc3ccccc3-c3ccc(Cl)cc3)CC2)cc1 |  | 0.21 |  |
| O=C(NS(=O)(=O)CC12CC3CC(C1)CC(c1ccccc1)(C3)C2)c1ccc(N2CCN(Cc3ccccc3-c3ccc(Cl)cc3)CC2)cc1 |  | 1.97 |  |
| O=C(NS(=O)(=O)CC12CC3CC(CC(F)(C3)C1)C2)c1ccc(N2CCN(Cc3ccccc3-c3ccc(Cl)cc3)CC2)cc1 |  | 0.48 |  |
| CC(C)C(=O)NC12CC3CC(CC(CS(=O)(=O)NC(=O)c4ccc(N5CCN(Cc6ccccc6-c6ccc(Cl)cc6)CC5)cc4)(C3)C1)C2 |  | 0.16 |  |
| CC(=O)NC12CC3CC(CC(CS(=O)(=O)NC(=O)c4ccc(N5CCN(Cc6ccccc6-c6ccc(Cl)cc6)CC5)cc4)(C3)C1)C2 |  | 0.23 |  |
| O=C(NS(=O)(=O)CC12CC3CC(CC(O)(C3)C1)C2)c1ccc(N2CCN(Cc3ccccc3-c3ccc(Cl)cc3)CC2)cc1 |  | 0.3 | bioavailability [2]: > 100%; Vd [3]: 1.2 L/kg; clearance [4]: 16 mL/min/kg; half-life [5]: 1.3 h |
| O=C(NS(=O)(=O)CCC12CC3CC(CC(C3)C1)C2)c1ccc(N2CCN(Cc3ccccc3-c3ccc(Cl)cc3)CC2)cc1 | > 50 | 2.81 |  |
| O=C(NS(=O)(=O)CC12CC3CC(C1)CC(OCCN1CCOCC1)(C3)C2)c1ccc(N2CCN(Cc3ccccc3-c3ccc(Cl)cc3)CC2)cc1 |  | 0.31 |  |
| O=C(NS(=O)(=O)NC12CC3CC(CC(C3)C1)C2)c1ccc(N2CCN(Cc3ccccc3-c3ccc(Cl)cc3)CC2)cc1 | > 50 | 2.1 |  |
| O=C(NS(=O)(=O)C12CC3CC(CC(C3)C1)C2)c1ccc(N2CCN(Cc3ccccc3-c3ccc(Cl)cc3)CC2)cc1 | > 50 | > 16 |  |
| CC(C)(C)C(=O)NC12CC3CC(CC(CS(=O)(=O)NC(=O)c4ccc(N5CCN(Cc6ccccc6-c6ccc(Cl)cc6)CC5)cc4)(C3)C1)C2 |  | 0.52 |  |
| CC12CC3CC(C1)CC(CS(=O)(=O)NC(=O)c1ccc(N4CCN(Cc5ccccc5-c5ccc(Cl)cc5)CC4)cc1)(C3)C2 |  | 1.1 |  |
| O=C(NS(=O)(=O)CC12CC3CCC(CC(C3)C1)C2)c1ccc(N2CCN(Cc3ccccc3-c3ccc(Cl)cc3)CC2)cc1 | > 50 | 0.12 | EC50 (Bcl-xL/BAK): 0.22 µM |
| O=C(NS(=O)(=O)CC12CC3CC(CC(Br)(C3)C1)C2)c1ccc(N2CCN(Cc3ccccc3-c3ccc(Cl)cc3)CC2)cc1 |  | 0.67 |  |

Second part, led by results:

| IC50 (MCL1-BAK1 complex) [µM] | SMILES | EC50 [1] [µM] | further results |
| --- | --- | --- | --- |
| > 50 | CC(C)(C)S(=O)(=O)NC(=O)c1ccc(N2CCN(Cc3ccccc3-c3ccc(Cl)cc3)CC2)cc1 | > 16 |  |
| > 50 | CC1(C)C2CC[C@]1(CS(=O)(=O)NC(=O)c1ccc(N3CCN(Cc4ccccc4-c4ccc(Cl)cc4)CC3)cc1)C(=O)C2 | 1.02 |  |
| > 50 | CCS(=O)(=O)NC(=O)c1ccc(N2CCN(Cc3ccccc3-c3ccc(Cl)cc3)CC2)cc1 | 5.31 |  |
| > 50 | CC1(C)[C@]2(C)CC[C@@H](CS(=O)(=O)NC(=O)c3ccc(N4CCN(Cc5ccccc5-c5ccc(Cl)cc5)CC4)cc3)[C@@]1(C)C2 | 0.42 | EC50 (Bcl-xL/BAK): 0.58 µM |
| > 50 | CS(=O)(=O)NC(=O)c1ccc(N2CCN(Cc3ccccc3-c3ccc(Cl)cc3)CC2)cc1 | 8.62 |  |
| > 50 | CC1(C)[C@@]2(C)CC[C@H](CS(=O)(=O)NC(=O)c3ccc(N4CCN(Cc5ccccc5-c5ccc(Cl)cc5)CC4)cc3)[C@]1(C)C2 | 0.56 |  |
| > 50 | CC1(C)C2CC[C@@]1(CS(=O)(=O)NC(=O)c1ccc(N3CCN(Cc4ccccc4-c4ccc(Cl)cc4)CC3)cc1)C(=O)C2 | 1.47 |  |
| > 50 | O=C(NS(=O)(=O)CC12CC3CC(CC(C3)C1)C2)c1ccc(N2CCN(Cc3ccccc3-c3ccc(Cl)cc3)CC2)cc1 | 0.67 | bioavailability [2]: 66%; Vd [3]: 0.7 L/kg; clearance [4]: 6 mL/min/kg; EC50 (Bcl-xL/BAK): 2.85 µM; Ratio EC50 [6]: 4.3; half-life [5]: 1.3 h |
| > 50 | O=C(NS(=O)(=O)CC12CC3CC(CC1C3)C2)c1ccc(N2CCN(Cc3ccccc3-c3ccc(Cl)cc3)CC2)cc1 | 2.66 |  |
